Measurements taken from ChEMBL document CHEMBL4138217, “Discovery of a novel series of α-terpineol derivatives as promising anti-asthmatic agents: Their design, synthesis, and biological evaluation” (2018).

Assays:
Smooth muscle of trachea [1] = assay: Anti-asthmatic activity in guinea pig tracheal smooth muscle ring assessed as reduction in acetylcholine-induced muscle contractions after 60 mins; format: functional, tissue-based; conditions: Cavia porcellus
How it was run: (§1)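 Guinea pig tracheal rings were held in Krebs-Henseleit at 36.5±0.5°C under 95% O2/5% CO2, at 1.0 g resting tension with 60-min equilibration. Isometric tension was recorded after acetylcholine-induced contraction. The read-out was percentage change in smooth muscle tension with compound, as means±S.D (n=10).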

Smooth muscle of trachea [2] = assay: Anti-asthmatic activity in guinea pig tracheal smooth muscle ring assessed as reduction in acetylcholine-induced muscle contractions by measuring muscle relaxation at 1.25 mmol/l after 60 mins (reference value: 13.59 +/- 9.14%); format: functional, Cavia porcellus; design: scale not given: the % may be the effect or the level left; how it was run: as §1
Smooth muscle of trachea [3] = assay: Anti-asthmatic activity in guinea pig tracheal smooth muscle ring assessed as reduction in acetylcholine-induced muscle contractions by measuring muscle relaxation at 0.75 mmol/l after 60 mins (reference value: 7.73 +/- 4.81%); format: functional, Cavia porcellus; design: scale not given: the % may be the effect or the level left; how it was run: as §1
[4] = molecular target: Adrenergic receptor beta (Rattus norvegicus) (UniProt P18090+P10608+P26255); assay: Agonist activity at beta-adrenergic receptor in rat airway smooth muscle cells assessed as reduction in acetylcholine-induced muscle contractions by measuring cAMP levels after 18 hrs post acetylcholine stimulation by ELISA (reference value: 8.402 +/- 0.041 nmol/l); format: functional
How it was run: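 Rat airway smooth muscle cells (passages 4–6) were seeded at 5×10^4/mL and grown for 48 h. They were stimulated with acetylcholine 0.33 mmol/L for 4 h, then exposed to compound for 18 h. Cells were trypsinized (0.25%, 2 min) and sonicated, and cAMP in the supernatant was measured by ELISA.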

Rattus norvegicus [5] = assay: Anti-asthmatic activity in ovalbumin-induced asthmatic Sprague-Dawley rat model assessed as improvement in lung function by measuring dynamic compliance of the airway at 1.6 g/kg, po co-administered with OVA from day 15 to 21 of experiment period (reference value: 0.46 +/- 0.17); format: functional
Rattus norvegicus [6] = assay: Anti-asthmatic activity in ovalbumin-induced asthmatic Sprague-Dawley rat model assessed as IL-14 levels in serum at 1.6 g/kg, po co-administered with OVA from day 15 to 21 of experiment period (reference value: 16.04 +/- 1.41 pg/ml); format: functional
Rattus norvegicus [7] = assay: Anti-asthmatic activity in ovalbumin-induced asthmatic Sprague-Dawley rat model assessed as improvement in lung function by measuring airway resistance at 1.6 g/kg, po co-administered with OVA from day 15 to 21 of experiment period (reference value: 67.33 +/- 10.54); format: functional
Rattus norvegicus [8] = assay: Anti-asthmatic activity in ovalbumin-induced asthmatic Sprague-Dawley rat model assessed as IL-17 levels in serum at 1.6 g/kg, po co-administered with OVA from day 15 to 21 of experiment period (reference value: 16.85 +/- 1.13 pg/ml); format: functional
Rattus norvegicus [9] = assay: Anti-asthmatic activity in ovalbumin-induced asthmatic Sprague-Dawley rat model assessed as improvement in lung function by measuring airway resistance at 1 g/kg, po co-administered with OVA from day 15 to 21 of experiment period (reference value: 67.33 +/- 10.54); format: functional
Rattus norvegicus [10] = assay: Anti-asthmatic activity in ovalbumin-induced asthmatic Sprague-Dawley rat model assessed as improvement in lung function by measuring dynamic compliance of the airway at 1 g/kg, po co-administered with OVA from day 15 to 21 of experiment period (reference value: 0.46 +/- 0.17); format: functional
Rattus norvegicus [11] = assay: Anti-asthmatic activity in ovalbumin-induced asthmatic Sprague-Dawley rat model assessed as IL-14 levels in serum at 1 g/kg, po co-administered with OVA from day 15 to 21 of experiment period (reference value: 16.04 +/- 1.41 pg/ml); format: functional
Rattus norvegicus [12] = assay: Anti-asthmatic activity in ovalbumin-induced asthmatic Sprague-Dawley rat model assessed as IL-17 levels in serum at 1 g/kg, po co-administered with OVA from day 15 to 21 of experiment period (reference value: 16.85 +/- 1.13 pg/ml); format: functional
Rattus norvegicus [13] = assay: Anti-asthmatic activity in ovalbumin-induced asthmatic Sprague-Dawley rat model assessed as improvement in lung function by measuring dynamic compliance of the airway at 0.5 mg/kg, po co-administered with OVA from day 15 to 21 of experiment period (reference value: 0.46 +/- 0.17)
Rattus norvegicus [14] = assay: Anti-asthmatic activity in ovalbumin-induced asthmatic Sprague-Dawley rat model assessed as IL-17 levels in serum at 0.5 mg/kg, po co-administered with OVA from day 15 to 21 of experiment period (reference value: 16.85 +/- 1.13 pg/ml)
Rattus norvegicus [15] = assay: Anti-asthmatic activity in ovalbumin-induced asthmatic Sprague-Dawley rat model assessed as IL-14 levels in serum at 0.5 mg/kg, po co-administered with OVA from day 15 to 21 of experiment period (reference value: 16.04 +/- 1.41 pg/ml)
Rattus norvegicus [16] = assay: Anti-asthmatic activity in ovalbumin-induced asthmatic Sprague-Dawley rat model assessed as improvement in lung function by measuring airway resistance at 0.5 mg/kg, po co-administered with OVA from day 15 to 21 of experiment period (reference value: 67.33 +/- 10.54)

SMILES: CC1=CCC(C(C)(C)OC(=O)C(C)C)CC1 (stereo not given)
- Activity (Smooth muscle of trachea [1]): Dose-dependent effect
- Activity (Smooth muscle of trachea [2]): 22.79%
- Activity (Smooth muscle of trachea [3]): 19.88%

SMILES: CCCCCCCCCCCCCCCCCC(=O)OC(C)(C)C1CC=C(C)CC1 (stereo not given)
- Activity (Smooth muscle of trachea [1]): Dose-dependent effect

SMILES: CC1=CCC(C(C)(C)OC(=O)CN(CCO)CCO)CC1 (stereo not given)
- Activity [4]: 8.94 nmol/L
- Activity (Smooth muscle of trachea [1]): Dose-dependent effect

SMILES: CC1=CCC(C(C)(C)OC(=O)CN2CCOCC2)CC1 (stereo not given)
- Activity [4]: 8.81 nmol/L
- Activity (Smooth muscle of trachea [1]): Dose-dependent effect

SMILES: CC1=CCC(C(C)(C)OC=O)CC1 (stereo not given)
- Activity (Smooth muscle of trachea [1]): Dose-dependent effect
- Activity (Smooth muscle of trachea [2]): 21.57%
- Activity (Smooth muscle of trachea [3]): 14.62%

SMILES: CCC(=O)OC(C)(C)C1CC=C(C)CC1 (stereo not given)
- Activity (Smooth muscle of trachea [1]): Dose-dependent effect
- Activity (Smooth muscle of trachea [2]): 23.22%
- Activity (Smooth muscle of trachea [3]): 18.18%

SMILES: CC1=CCC(C(C)(C)OC(=O)CSCC(O)CO)CC1 (stereo not given)
- Activity [4]: 8.76 nmol/L
- Activity (Smooth muscle of trachea [1]): Dose-dependent effect
- Activity (Smooth muscle of trachea [2]): 65.29%
- Activity (Smooth muscle of trachea [3]): 34.84%

SMILES: CCCCCCCCCCCCCC(=O)OC(C)(C)C1CC=C(C)CC1 (stereo not given)
- Activity (Smooth muscle of trachea [1]): Dose-dependent effect

SMILES: CC1CCC(C(C)(C)O)CC1 (stereo not given)
- Activity (Smooth muscle of trachea [1]): Dose-dependent effect

SMILES: CC1=CCC(C(C)(C)OC(=O)C(C)(C)C)CC1 (stereo not given)
- Activity (Smooth muscle of trachea [1]): Dose-dependent effect
- Activity (Smooth muscle of trachea [2]): 28.02%
- Activity (Smooth muscle of trachea [3]): 25.49%

SMILES: CC1=CCC(C(C)(C)OC(=O)CN2CCC(=O)CC2)CC1 (stereo not given)
- Activity (Smooth muscle of trachea [1]): Dose-dependent effect

SMILES: CC1=CCC(C(C)(C)OC(=O)CSCCO)CC1 (stereo not given)
- Activity [4]: 8.82 nmol/L
- Activity (Rattus norvegicus [5]): 0.88
- Activity (Rattus norvegicus [6]): 14 pg/mL
- Activity (Rattus norvegicus [7]): 41.69
- Activity (Rattus norvegicus [8]): 15.09 pg/mL
- Activity (Smooth muscle of trachea [1]): Dose-dependent effect

SMILES: CCN(CC)CC(=O)OC(C)(C)C1CC=C(C)CC1 (stereo not given)
- Activity [4]: 9.53 nmol/L
- Activity (Smooth muscle of trachea [1]): Dose-dependent effect

SMILES: CC1=CCC(C(C)(C)OC(=O)CN2CCCCC2)CC1 (stereo not given)
- Activity (Smooth muscle of trachea [1]): Dose-dependent effect

SMILES: CC1=CCC(C(C)(C)OC(=O)CN2CCC(O)CC2)CC1 (stereo not given)
- Activity [4]: 8.98 nmol/L
- Activity (Smooth muscle of trachea [1]): Dose-dependent effect

SMILES: CC(=O)OC(C)(C)C1CC=C(C)CC1 (stereo not given)
- Activity (Smooth muscle of trachea [1]): Dose-dependent effect
- Activity (Smooth muscle of trachea [2]): 47.72%
- Activity (Smooth muscle of trachea [3]): 34.35%

SMILES: CCCC(=O)OC(C)(C)C1CC=C(C)CC1 (stereo not given)
- Activity (Smooth muscle of trachea [1]): Dose-dependent effect
- Activity (Smooth muscle of trachea [2]): 25.47%
- Activity (Smooth muscle of trachea [3]): 21.2%

SMILES: CC1=CCC(C(C)(C)OC(=O)CO[N+](=O)[O-])CC1 (stereo not given)
- Activity (Smooth muscle of trachea [1]): Dose-dependent effect

SMILES: CC1=CCC(C(C)(C)OC(=O)CN(C)CCO)CC1 (stereo not given)
- Activity [4]: 9.01 nmol/L
- Activity (Rattus norvegicus [5]): 0.84
- Activity (Rattus norvegicus [6]): 15.66 pg/mL
- Activity (Rattus norvegicus [7]): 51.69
- Activity (Rattus norvegicus [8]): 16.35 pg/mL
- Activity (Smooth muscle of trachea [1]): Dose-dependent effect

SMILES: Cn1c(=O)c2[nH]cnc2n(C)c1=O
- Activity [4]: 8.6 nmol/L
- Activity (Smooth muscle of trachea [1]): Dose-dependent effect

SMILES: CC1=CCC(C(C)(C)O)CC1 (stereo not given)
- Activity [4]: 8.51 nmol/L
- Activity (Rattus norvegicus [9]): 60.57
- Activity (Rattus norvegicus [10]): 0.53
- Activity (Rattus norvegicus [11]): 15.5 pg/mL
- Activity (Rattus norvegicus [12]): 16.19 pg/mL
- Activity (Smooth muscle of trachea [1]): Dose-dependent effect

SMILES: CC(=O)OCC(=O)[C@@]1(O)[C@H](C)C[C@H]2[C@@H]3CCC4=CC(=O)C=C[C@]4(C)[C@@]3(F)[C@@H](O)C[C@@]21C [DEXAMETHASONE ACETATE]
- Activity (Rattus norvegicus [13]): 0.66
- Activity (Rattus norvegicus [14]): 16.06 pg/mL
- Activity (Rattus norvegicus [15]): 14.31 pg/mL
- Activity (Rattus norvegicus [16]): 41.51
